This passage reports IC50, Activity and inhibition results from ChEMBL document CHEMBL4376814, “Novel cyclin-dependent kinase 9 (CDK9) inhibitor with suppression of cancer stemness activity against non-small-cell lung cancer” (Eur J Med Chem, 2019).

Structures are written as SMILES. Calls of active or inactive are those of the source. No cut-off for these calls is given here.

In one assay the test system is MCF7. Put plainly: Antiproliferative activity against human MCF7 cells assessed as inhibition of cell viability after 72 hrs by CCK-8 assay. The assay is classed as functional, cell-based. Particulars: MCF7, 72 h. The method in brief: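 Cells kept at 37 °C, 5% CO2 in DMEM or RPMI-1640 with 10% FBS and 1% penicillin/streptomycin, then seeded at 3000 cells/well (adherent) or 10,000 cells/well (suspension). Exposed to a range of concentrations for 72 h. CCK-8 added for 1-4 h before reading A450. […] Three independent experiments.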

The test system of assay [1] is NCI-H1299. Put plainly: Induction of cell cycle arrest in human H1299 cells assessed as increase in accumulation of cells at G2/M phase at 1 uM after 24 hrs by propidium iodide/RNase staining based flow cytometric analysis (reference value: 19%). The class given is functional. The method in brief:
(§1)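 A549 and H1299 plated at 5×10^5 cells/mL in 6-well plates, treated after adherence for 24 h. Washed with PBS, fixed overnight in ice-cold 75% ethanol, stained with propidium iodide plus RNase A for 30 min at 37 °C, analysed by flow cytometry for phase distribution. Means ± SD, three independent experiments.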

In assay [2] the test system is NCI-H1299. Put plainly: Induction of cell cycle arrest in human H1299 cells assessed as reduction in accumulation of cells at S phase at 1 uM after 24 hrs by propidium iodide/RNase staining based flow cytometric analysis (reference value: 24.5%). The assay is classed as functional. Set-up: scale not given: the % may be the effect or the level left. Put shortly:
as §1
(In flow cytometry, cells or beads pass a laser one at a time.)

In assay [3] the test system is NCI-H1299. Put plainly: Down regulation CDK9 expression in human H1299 cells at 0.25 to 1 uM after 24 hrs by Western blot analysis. The assay is classed as functional, cell-based. The method in brief:
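A549 and H1299 cells treated for 24 h with serial dilutions alongside a DMSO control. Protein extracts resolved and immunoblotted.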

In assay [4] the test system is NCI-H1299. As to the kind of experiment: Antitumour activity against human H1299 cells xenografted in Balb/c mouse assessed as reduction in Oct4 level at 20 to 80 mg/kg, po administered for 3 weeks by […] based light microscopic analysis. The class given is functional, organism-based. Put shortly: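 Tumours came from the H1299 oral-dosing xenograft run for 3 weeks. Formalin-fixed, paraffin-embedded 5-µm sections were deparaffinized and rehydrated. Primary antibodies (CDK9, cyclin T1, p-Rb Ser780, RNAPII CTD Ser5, Oct4) used at 1:100 overnight at 4 °C. Biotinylated secondary for 1 h at room temperature, then ABC-peroxidase/DAB, hematoxylin counterstain and light microscopy.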
In general terms: Xenograft models place foreign cells or tissue in a host animal.

Assay [5] has as its target ALK tyrosine kinase receptor (Homo sapiens) (UniProt Q9UM73). Put plainly: Inhibition of recombinant human ALK (1058 to end residues) at 1 uM using KKKSPGEYVNIEF as substrate measured after 40 mins in presence of [gamma33P]ATP by scintillation counting method relative to control.
For assay [6], the target named is Ribosomal protein S6 kinase alpha-5 (Homo sapiens) (UniProt O75582). Put plainly: Inhibition of recombinant human MSK1 (2 to end residues) at 1 uM using GRPRTSSFAEGKK as substrate measured after 40 mins in presence of [gamma33P]ATP by scintillation counting method relative to control.
Sequence of Ribosomal protein S6 kinase alpha-5 (Homo sapiens) (O75582 whole entry, looked up): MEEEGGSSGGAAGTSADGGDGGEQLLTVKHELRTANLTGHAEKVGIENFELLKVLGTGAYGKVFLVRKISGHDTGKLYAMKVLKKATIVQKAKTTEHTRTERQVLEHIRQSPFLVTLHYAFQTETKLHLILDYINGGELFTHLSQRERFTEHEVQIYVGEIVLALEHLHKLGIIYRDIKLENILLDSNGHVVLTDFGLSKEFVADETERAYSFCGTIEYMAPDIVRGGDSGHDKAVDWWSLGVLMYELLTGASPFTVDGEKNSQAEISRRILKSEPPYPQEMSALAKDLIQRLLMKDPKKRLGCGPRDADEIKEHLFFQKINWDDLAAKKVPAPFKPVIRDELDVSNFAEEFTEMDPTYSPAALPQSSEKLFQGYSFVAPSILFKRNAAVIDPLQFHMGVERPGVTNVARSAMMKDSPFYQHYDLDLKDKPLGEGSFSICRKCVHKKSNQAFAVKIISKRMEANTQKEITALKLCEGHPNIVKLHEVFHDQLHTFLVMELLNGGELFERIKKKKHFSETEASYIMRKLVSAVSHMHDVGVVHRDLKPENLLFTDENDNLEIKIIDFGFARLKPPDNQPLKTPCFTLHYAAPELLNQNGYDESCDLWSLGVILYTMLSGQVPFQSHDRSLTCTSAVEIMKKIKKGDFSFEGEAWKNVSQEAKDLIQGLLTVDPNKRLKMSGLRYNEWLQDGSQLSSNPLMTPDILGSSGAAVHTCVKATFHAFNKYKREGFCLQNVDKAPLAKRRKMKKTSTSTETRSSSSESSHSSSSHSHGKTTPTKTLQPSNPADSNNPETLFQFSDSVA
The target in assay [7] is CDC7/Cyclin B1 (Homo sapiens) (UniProt P14635+O00311). Put plainly: Inhibition of recombinant full-length human CDC7/cyclinB1 at 1 uM using Histone H1 as substrate measured after 120 mins in presence of [gamma33P]ATP by scintillation counting method relative to control. The assay is classed as protein-complex assay.
Assay [8] addresses Serine/threonine-protein kinase Nek7 (Homo sapiens) (UniProt Q8TDX7). As to the kind of experiment: Inhibition of recombinant human NEK7 (2 to end residues) at 1 uM using FLAKSFGSPNRAY as substrate measured after 40 mins in presence of [gamma33P]ATP by scintillation counting method relative to control.
Assay [9] has as its target Dual specificity tyrosine-phosphorylation-regulated kinase 1A (Homo sapiens) (UniProt Q13627). As to the kind of experiment: Inhibition of recombinant full-length human DYRK1A at 1 uM using RRRFRPASPLRGPPK as substrate measured after 40 mins in presence of [gamma33P]ATP by scintillation counting method relative to control.
Assay [10] deals with Receptor tyrosine-protein kinase erbB-2 (Homo sapiens), P04626 [G778D]. Put plainly: Inhibition of recombinant human ErbB2 (676 to end residues) G778D mutant at 1 uM using poly(Glu, Tyr) 4:1 as substrate measured after 40 mins in presence of [gamma33P]ATP by scintillation counting method relative to control.
For assay [11], the target named is Ribosomal protein S6 kinase alpha-1 (Homo sapiens) (UniProt Q15418). Put plainly: Inhibition of recombinant full-length human Rsk1 at 1 uM using KKKNRTLSVA as substrate measured after 40 mins in presence of [gamma33P]ATP by scintillation counting method relative to control.
Assay [12] addresses Serine/threonine-protein kinase ICK (Homo sapiens) (UniProt Q9UPZ9). Put plainly: Inhibition of recombinant human ICK (1 to 312 residues) at 1 uM using RRRFRPASPLRGPPK as substrate measured after 40 mins in presence of [gamma33P]ATP by scintillation counting method relative to control.
Assay [13] has as its target Serine/threonine-protein kinase PLK2 (Homo sapiens) (UniProt Q9NYY3). Put plainly: Inhibition of human Snk (65 to 409 residues) at 1 uM using casein as substrate measured after 40 mins in presence of [gamma33P]ATP by scintillation counting method relative to control. The method in brief: (§2)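 Percent inhibition of kinase activity at a single compound concentration, measured by the outsourced Eurofins KinaseProfiler panel. Values are the mean of two independent experiments.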

In assay [14] the target is Tyrosine-protein kinase Srms (Homo sapiens) (UniProt Q9H3Y6). Put plainly: Inhibition of human SRMS at 1 uM by radiometric method relative to control. Put shortly: as §2
Sequence of Tyrosine-protein kinase Srms (Homo sapiens) (Q9H3Y6 whole entry): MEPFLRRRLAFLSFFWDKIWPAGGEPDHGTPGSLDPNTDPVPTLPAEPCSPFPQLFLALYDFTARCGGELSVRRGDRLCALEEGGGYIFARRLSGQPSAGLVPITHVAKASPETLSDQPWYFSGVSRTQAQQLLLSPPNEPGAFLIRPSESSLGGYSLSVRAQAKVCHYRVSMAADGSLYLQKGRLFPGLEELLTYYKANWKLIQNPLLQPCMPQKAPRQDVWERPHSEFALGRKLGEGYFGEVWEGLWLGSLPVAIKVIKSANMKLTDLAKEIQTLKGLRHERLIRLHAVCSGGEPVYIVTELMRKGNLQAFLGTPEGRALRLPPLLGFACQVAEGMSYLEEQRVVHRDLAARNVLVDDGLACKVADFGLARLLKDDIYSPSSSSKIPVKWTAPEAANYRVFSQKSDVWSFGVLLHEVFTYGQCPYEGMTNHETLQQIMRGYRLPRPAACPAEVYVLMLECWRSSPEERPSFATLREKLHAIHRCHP
In assay [15] the target is Serine/threonine-protein kinase tousled-like 1 (Homo sapiens) (UniProt Q9UKI8). Put plainly: Inhibition of recombinant full-length human TLK1 at 1 uM using casein as substrate measured after 40 mins in presence of [gamma33P]ATP by scintillation counting method relative to control.
The target in assay [16] is Dual specificity mitogen-activated protein kinase kinase 2 (Homo sapiens) (UniProt P36507). Put plainly: Inhibition of recombinant full-length human MEK2 at 1 uM using unactive […] as substrate measured after 40 mins in presence of [gamma33P]ATP by scintillation counting method relative to control.
Assay [17] concerns the target Serine-protein kinase ATM (Homo sapiens) (UniProt Q13315). Put plainly: Inhibition of recombinant full-length human ATM at 1 uM using GST-cMyc-p53 as substrate measured after 40 mins by ELISA relative to control. Background: In an ELISA, binding on a coated surface is turned into a signal by an enzyme label.
The target in assay [18] is PI3K p110 beta/p85 alpha (Homo sapiens) (UniProt P27986+P42338). Put plainly: Inhibition of recombinant full-length human PI3K p110beta/p85alpha at 1 uM using phosphatidylinositol-4, 5-bisphosphate as substrate measured after 40 mins by fluorescence assay relative to control. The assay is classed as protein-complex assay.
Sequence of PI3K p110 beta/p85 alpha (Homo sapiens) (P27986 2-724 limits assumed): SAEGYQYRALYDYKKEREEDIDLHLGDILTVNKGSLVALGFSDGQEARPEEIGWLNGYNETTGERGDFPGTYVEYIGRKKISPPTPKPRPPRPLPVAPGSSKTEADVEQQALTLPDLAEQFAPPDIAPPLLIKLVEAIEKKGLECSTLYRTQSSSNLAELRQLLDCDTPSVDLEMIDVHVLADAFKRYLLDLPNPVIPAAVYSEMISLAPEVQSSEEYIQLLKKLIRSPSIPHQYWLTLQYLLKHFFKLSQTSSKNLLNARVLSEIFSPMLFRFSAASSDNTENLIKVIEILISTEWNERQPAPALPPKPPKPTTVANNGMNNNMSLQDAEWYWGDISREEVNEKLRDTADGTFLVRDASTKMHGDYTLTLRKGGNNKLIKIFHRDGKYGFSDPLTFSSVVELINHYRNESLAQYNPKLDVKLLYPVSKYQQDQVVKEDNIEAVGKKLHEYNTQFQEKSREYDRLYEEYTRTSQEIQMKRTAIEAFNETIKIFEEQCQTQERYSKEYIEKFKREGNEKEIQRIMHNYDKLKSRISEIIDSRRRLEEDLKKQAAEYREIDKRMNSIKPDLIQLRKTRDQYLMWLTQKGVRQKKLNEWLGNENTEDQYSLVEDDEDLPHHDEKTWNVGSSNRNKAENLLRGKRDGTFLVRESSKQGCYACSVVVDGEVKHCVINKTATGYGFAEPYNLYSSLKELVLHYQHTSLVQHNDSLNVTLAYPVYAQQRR
Sequence of PI3K p110 beta/p85 alpha (Homo sapiens) (P42338 whole entry partner): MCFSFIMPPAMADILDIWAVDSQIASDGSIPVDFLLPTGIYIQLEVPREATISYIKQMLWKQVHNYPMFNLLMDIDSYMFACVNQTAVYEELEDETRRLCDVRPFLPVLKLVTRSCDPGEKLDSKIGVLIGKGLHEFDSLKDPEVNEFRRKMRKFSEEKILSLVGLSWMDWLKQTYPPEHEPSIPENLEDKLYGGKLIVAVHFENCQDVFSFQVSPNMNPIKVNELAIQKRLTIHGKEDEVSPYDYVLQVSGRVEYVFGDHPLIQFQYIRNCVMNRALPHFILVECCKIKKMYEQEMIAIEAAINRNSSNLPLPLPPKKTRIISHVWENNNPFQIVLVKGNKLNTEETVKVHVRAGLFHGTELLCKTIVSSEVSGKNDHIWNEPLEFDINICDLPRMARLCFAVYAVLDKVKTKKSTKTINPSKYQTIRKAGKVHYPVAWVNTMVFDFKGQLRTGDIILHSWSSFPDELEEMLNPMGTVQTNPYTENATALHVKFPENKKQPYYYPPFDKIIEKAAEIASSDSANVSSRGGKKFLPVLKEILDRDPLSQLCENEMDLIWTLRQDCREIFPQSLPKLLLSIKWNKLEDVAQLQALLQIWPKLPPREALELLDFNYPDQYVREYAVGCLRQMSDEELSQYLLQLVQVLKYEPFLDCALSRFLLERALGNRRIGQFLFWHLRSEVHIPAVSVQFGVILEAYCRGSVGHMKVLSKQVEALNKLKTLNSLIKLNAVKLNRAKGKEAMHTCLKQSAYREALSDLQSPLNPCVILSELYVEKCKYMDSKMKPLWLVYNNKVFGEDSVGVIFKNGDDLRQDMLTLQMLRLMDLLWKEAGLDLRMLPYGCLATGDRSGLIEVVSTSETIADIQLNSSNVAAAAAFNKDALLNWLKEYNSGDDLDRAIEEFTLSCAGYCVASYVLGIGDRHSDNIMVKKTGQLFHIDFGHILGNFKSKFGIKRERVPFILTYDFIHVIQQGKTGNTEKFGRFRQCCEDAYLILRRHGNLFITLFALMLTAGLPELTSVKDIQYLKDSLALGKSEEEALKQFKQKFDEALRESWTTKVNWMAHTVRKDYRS
The test system of assay [19] is NCI-H1299. Put plainly: Induction of cell cycle arrest in human H1299 cells assessed as accumulation of cells at G0/G1 phase at 1 uM after 24 hrs by propidium iodide/RNase staining based flow cytometric analysis. The assay is classed as functional. The method in brief:
as §1

The target of assay [20] is 3-phosphoinositide-dependent protein kinase 1 (Homo sapiens) (UniProt O15530). As to the kind of experiment: Inhibition of recombinant human PDK1 (52 to end residues) at 1 uM using PDKtide as substrate measured after 40 mins in presence of [gamma33P]ATP by scintillation counting method relative to control.

Sequence of Serine/threonine-protein kinase PLK2 (Homo sapiens) (Q9NYY3 whole entry, looked up, the tested form may be a part): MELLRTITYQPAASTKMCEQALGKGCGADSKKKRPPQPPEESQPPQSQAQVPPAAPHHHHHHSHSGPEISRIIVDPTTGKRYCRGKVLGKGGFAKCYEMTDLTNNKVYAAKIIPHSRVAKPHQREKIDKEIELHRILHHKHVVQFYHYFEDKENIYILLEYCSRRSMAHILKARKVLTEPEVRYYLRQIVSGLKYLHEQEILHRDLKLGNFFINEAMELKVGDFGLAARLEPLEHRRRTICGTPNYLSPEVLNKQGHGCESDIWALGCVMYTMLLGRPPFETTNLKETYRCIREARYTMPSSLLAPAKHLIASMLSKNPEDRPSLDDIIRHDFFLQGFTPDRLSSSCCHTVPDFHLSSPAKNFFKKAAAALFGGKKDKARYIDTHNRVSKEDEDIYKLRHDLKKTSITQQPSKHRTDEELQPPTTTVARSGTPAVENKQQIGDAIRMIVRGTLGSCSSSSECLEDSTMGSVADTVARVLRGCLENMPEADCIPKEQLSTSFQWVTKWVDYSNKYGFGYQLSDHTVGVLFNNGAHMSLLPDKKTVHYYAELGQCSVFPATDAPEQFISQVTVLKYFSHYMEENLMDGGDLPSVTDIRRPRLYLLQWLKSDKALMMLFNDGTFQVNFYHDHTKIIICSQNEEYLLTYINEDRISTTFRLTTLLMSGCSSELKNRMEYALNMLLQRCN
Sequence of Serine/threonine-protein kinase Nek7 (Homo sapiens) (Q8TDX7 whole entry, looked up): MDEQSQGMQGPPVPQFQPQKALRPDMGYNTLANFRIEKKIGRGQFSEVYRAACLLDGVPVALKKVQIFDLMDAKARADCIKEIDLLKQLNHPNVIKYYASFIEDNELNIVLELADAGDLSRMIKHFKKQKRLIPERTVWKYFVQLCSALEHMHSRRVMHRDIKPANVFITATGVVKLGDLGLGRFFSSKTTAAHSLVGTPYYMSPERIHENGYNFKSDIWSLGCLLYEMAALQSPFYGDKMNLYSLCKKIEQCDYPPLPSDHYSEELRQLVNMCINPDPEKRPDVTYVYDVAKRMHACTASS
Sequence of Serine/threonine-protein kinase ICK (Homo sapiens) (Q9UPZ9 whole entry, the tested form may be a part): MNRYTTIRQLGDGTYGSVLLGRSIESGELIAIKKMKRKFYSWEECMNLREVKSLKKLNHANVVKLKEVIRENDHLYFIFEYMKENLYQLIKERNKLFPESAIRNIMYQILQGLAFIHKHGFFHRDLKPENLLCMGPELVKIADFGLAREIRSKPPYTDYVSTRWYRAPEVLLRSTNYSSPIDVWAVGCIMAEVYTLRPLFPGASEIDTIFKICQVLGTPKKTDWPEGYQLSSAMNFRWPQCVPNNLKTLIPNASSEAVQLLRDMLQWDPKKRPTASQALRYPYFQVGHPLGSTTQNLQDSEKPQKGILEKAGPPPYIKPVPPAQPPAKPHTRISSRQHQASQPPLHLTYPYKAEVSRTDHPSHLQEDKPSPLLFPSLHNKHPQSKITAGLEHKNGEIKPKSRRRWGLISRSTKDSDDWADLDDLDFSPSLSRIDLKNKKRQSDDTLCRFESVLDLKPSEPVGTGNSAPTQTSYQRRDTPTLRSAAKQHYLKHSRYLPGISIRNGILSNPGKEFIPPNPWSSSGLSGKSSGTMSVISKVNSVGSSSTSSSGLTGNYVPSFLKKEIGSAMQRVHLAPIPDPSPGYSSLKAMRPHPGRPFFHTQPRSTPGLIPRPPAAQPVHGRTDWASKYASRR

With `CN(C)C(=O)c1cc2cnc(Nc3ccc(NC(=O)CCCCCCCN=C=S)cc3)nc2n1C1CCCC1`, the IC50 (in general, the point on the concentration scale where inhibition reaches its midpoint) in the assay with MCF7 was determined as 1740 nM. For the same molecule, the values for the Activity with NCI-H1299 [1] and in the assay on NCI-H1299 [2] were 34.4% and 11.2%, respectively. For the same molecule, the result with NCI-H1299 [3] and with NCI-H1299 [19] was inactive. For the same molecule, the result in the assay on NCI-H1299 [4] was Active. The inhibition (usually the relative decrease from the control value, in per cent) in [5] is -3%; in assay [6], 5%; in assay [7], 75%; in assay [8], -6%; in assay [9] it was 2%; in [10] it was -1%. The inhibition in [11] was found to be 21%; in [12], 38%; in [13], 4%; in assay [14] it was 34%; in [15] it was 7%; in assay [16], 8%. Besides, the inhibition came to 6% in [17], 5% in assay [18] and 1% in [20].
